The values that follow come from ChEMBL document CHEMBL2440113, “Synthesis, radiofluorination, and in vivo evaluation of novel fluorinated and iodinated radiotracers for PET imaging and targeted radionuclide therapy of melanoma” (J Med Chem, 2013).

Data set [1] deals with Mus musculus. The data set can be described thus: Ratio of drug level in tumor to bone in C57BL/6J mouse harboring mouse B16-Bl6 cells at 9 to 12 MBq, iv after 3 hrs by PET analysis. The settings on record: in vivo.
Data set [2] is described as follows: Stability of the compound in urine of C57BL/6J mouse harboring mouse B16-Bl6 cells assessed as unchanged drug level at 18 MBq, iv after 1 hr. To be noted: read-out: Stability. Format: ADME, organism-based. The method in brief:
(§1)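 Metabolite analysis in six B16Bl6 tumour-bearing mice given 18 MBq iv, killed at 30 min, 1 h or 2 h. Plasma (centrifuged) and bladder urine were injected directly. Pooled tumours, eyes and livers were homogenized in MeOH/NH₄OH 99.8:0.2, centrifuged, filtered and concentrated. Samples ran on radio-HPLC (C18, MeOH/H₂O/NH₄OH gradient) in duplicate; result is % unchanged tracer of total radioactivity.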

For data set [3], the system named is Blood. The data set can be described thus: Biodistribution in blood of C57BL/6J mouse harboring mouse B16-Bl6 cells at 9 to 12 MBq, iv after 1 hr by PET analysis. Format: ADME, organism-based. The settings on record: in vivo. The method in brief:
(§2)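 Ex vivo dissection in B16Bl6-bearing C57BL/6J mice (3x10⁵ cells s.c. right shoulder), done at day 10 or 14 after implantation. The ¹⁸F tracer was given i.v. at 9-12 MBq. Mice were killed by CO₂ at 1, 2 or 3 h. Tumor, organs and tissues were excised, weighed and gamma-counted, then decay-corrected and expressed as %ID/g. n=3-6 per group; mean ± SD.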

A short description of data set [4]: Stability of the compound in tumor of C57BL/6J mouse harboring mouse B16-Bl6 cells assessed as unchanged drug level at 18 MBq, iv after 2 hrs. Format: ADME, organism-based, Neoplasm. To be noted: read-out: Stability. A digest of the protocol: as §1
For data set [5], the system named is Mus musculus. As to the kind of experiment: Biodistribution in tumor of C57BL/6J mouse harboring mouse B16-Bl6 cells at 8 to 12 MBq, iv after 1 hr by PET analysis. Format: ADME, organism-based, Neoplasm. To be noted: in vivo. The method in brief: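 Static whole-body PET at 1 h after tail-vein injection of [18F]tracer (9-12 MBq/0.15 mL) in C57BL/6J mice carrying subcutaneous B16Bl6 shoulder tumours (3x10⁵ cells), imaged day 10 or 14. Mice under ketamine/xylazine ip. 25 min acquisition, OSEM reconstruction. ROI % ID/g = counts/g/min ÷ injected dose; ratios = tumour % ID/g ÷ organ % ID/g. n=2-8; mean ± SD.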

The next data set relates to Lung. As to the kind of experiment: Biodistribution in lung of C57BL/6J mouse harboring mouse B16-Bl6 cells at 9 to 12 MBq, iv after 3 hrs by PET analysis. To be noted: in vivo. Format: ADME, organism-based. The method in brief: as §2
The nature of data set [6]: Stability of the compound in urine of C57BL/6J mouse harboring mouse B16-Bl6 cells assessed as unchanged drug level at 18 MBq, iv after 2 hrs. In kind it is ADME, organism-based. To be noted: in vivo. A digest of the protocol:
as §1

Data set [7] relates to Mus musculus. The data set can be described thus: Biodistribution in eyes of C57BL/6J mouse harboring mouse B16-Bl6 cells at 9 to 12 MBq, iv after 2 hrs by PET analysis. In kind it is ADME, organism-based, Eye. To be noted: in vivo. A digest of the protocol:
as §2

The next data set relates to Liver. As to the kind of experiment: Stability of the compound in liver of C57BL/6J mouse harboring mouse B16-Bl6 cells assessed as unchanged drug level at 18 MBq, iv after 2 hrs. In kind it is ADME, organism-based. The settings on record: in vivo. The method in brief: as §1
Data set [8] deals with Bone. The data set can be described thus: Biodistribution in bones of C57BL/6J mouse harboring mouse B16-Bl6 cells at 9 to 12 MBq, iv after 1 hr by PET analysis. Format: ADME, organism-based, Bone element. The settings on record: in vivo. The method in brief: as §2
The test system of data set [9] is Bone. As to the kind of experiment: Biodistribution in bones of C57BL/6J mouse harboring mouse B16-Bl6 cells at 9 to 12 MBq, iv after 3 hrs by PET analysis. Format: ADME, organism-based, Bone element. The settings on record: in vivo. The method in brief: as §2
Data set [10] can be described thus: Stability of the compound in eyes of C57BL/6J mouse harboring mouse B16-Bl6 cells assessed as unchanged drug level at 18 MBq, iv after 1 hr. Format: ADME, organism-based, Eye. To be noted: read-out: Stability. The method in brief: as §1
The nature of data set [11]: Stability of the compound in tumor of C57BL/6J mouse harboring mouse B16-Bl6 cells assessed as unchanged drug level at 18 MBq, iv after 30 mins. In kind it is ADME, organism-based, Neoplasm. To be noted: read-out: Stability.
Data set [12] deals with Mus musculus. The data set can be described thus: Ratio of drug level in tumor to muscle in C57BL/6J mouse harboring mouse B16-Bl6 cells at 9 to 12 MBq, iv after 2 hrs by PET analysis. The settings on record: in vivo.
The subject of another data set is Muscle tissue. The data set can be described thus: Biodistribution in muscle of C57BL/6J mouse harboring mouse B16-Bl6 cells at 9 to 12 MBq, iv after 2 hrs by PET analysis. In kind it is ADME, organism-based. To be noted: in vivo. The method in brief:
as §2

Data set [13] concerns Mus musculus. The data set can be described thus: Biodistribution in tumor of C57BL/6J mouse harboring mouse B16-Bl6 cells at 9 to 12 MBq, iv after 3 hrs by PET analysis. In kind it is ADME, organism-based, Neoplasm. The settings on record: in vivo. The method in brief:
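Ex vivo biodistribution. C57BL/6J mice bearing subcutaneous B16Bl6 tumours (3x10⁵ cells, shoulder), day 10 or 14, received [18F]tracer iv (9-12 MBq). They were killed by CO₂ at 1, 2 or 3 h. Tumours and organs were excised, weighed and gamma-counted. Results are decay-corrected % ID/g; ratios are tumour over tissue. n=3-6 per group; mean ± SD.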

The test system of data set [14] is Blood. As to the kind of experiment: Stability of the compound in blood of C57BL/6J mouse harboring mouse B16-Bl6 cells assessed as unchanged drug level at 18 MBq, iv after 2 hrs. Format: ADME, organism-based. The settings on record: in vivo. The method in brief: as §1
A short description of data set [15]: Stability of the compound in eyes of C57BL/6J mouse harboring mouse B16-Bl6 cells assessed as unchanged drug level at 18 MBq, iv after 2 hrs. The settings on record: read-out: Stability. Format: ADME, organism-based, Eye. The method in brief:
as §1

The test system of the next data set is Pancreas. The data set can be described thus: Biodistribution in pancreas of C57BL/6J mouse harboring mouse B16-Bl6 cells at 9 to 12 MBq, iv after 3 hrs by PET analysis. In kind it is ADME, organism-based. To be noted: in vivo. A digest of the protocol:
as §2

Data set [16] in a line: Stability of the compound in liver of C57BL/6J mouse harboring mouse B16-Bl6 cells assessed as unchanged drug level at 18 MBq, iv after 1 hr. In kind it is ADME, organism-based. To be noted: read-out: Stability. The method in brief:
as §1

Where only a bound is given, the exact number is not on record here.

Consider `CCN(CCNC(=O)c1cnc2cc(I)ccc2n1)CCOCCOCCOCC[18F]`, for which the figures for the Ratio in the data set on Mus musculus [1] and in the data set with Mus musculus [12] were 3.7 and 14.46, respectively. Also, the remaining at 1 h is 0.1% in data set [2], > 99% in data set [10] and 8% in [16]. Further, the Drug uptake with Blood [3] is 1.42 % ID/g; with Mus musculus [5], 14.33 % ID/g; with Lung, 1.6 % ID/g; with Mus musculus [7], 18.17 % ID/g; in the data set on Bone [8] it was 1.4 % ID/g; in the data set with Bone [9], 3.27 % ID/g. The values for the Drug uptake with Muscle tissue, in the data set on Mus musculus [13] and in the data set with Pancreas were 0.92 % ID/g, 11.55 % ID/g and 1.33 % ID/g, respectively. The remaining at 2 h in data set [4] and in [15] was > 99% each time. The Stability result (in [6]; in the data set on Liver; in the data set on Blood [14]) was “Unstable” throughout. Further, the remaining at 0.5 h in [11] is > 99%.
Take `CCN(CCNC(=O)c1cnc2cc(I)ccc2n1)CCOCCOCCOCCOCCOCCOCCOCC[18F]`: the Ratio amounted to 2.16 in the data set with Mus musculus [1] and 5.75 in the data set with Mus musculus [12]. Also, the Drug uptake was 1.15 % ID/g in the data set with Blood [3]; 6.63 % ID/g in the data set on Mus musculus [5]; 2.37 % ID/g in the data set on Lung; 12.1 % ID/g in the data set on Mus musculus [7]; 1.82 % ID/g in the data set with Bone [8]; 3.61 % ID/g with Bone [9]. For the same compound, the Drug uptake with Muscle tissue is 1.04 % ID/g; with Mus musculus [13], 6.76 % ID/g; with Pancreas it was 1.81 % ID/g.
